Results from ChEMBL document CHEMBL1153722, “Design, synthesis, and characterization of peptide-based rab geranylgeranyl transferase inhibitors” (J Med Chem, 2009).
Square brackets hold non-standard residues; d marks the D form. Peptide text beside a SMILES is read from it. * marks the point of attachment. Hydrocinnamoyl = O=C(CCc1ccccc1)*; pNA = O=[N+]([O-])c1ccc(N*)cc1; Undecanoyl = CCCCCCCCCCC(=O)*; pGlu = O=C1CC[C@@H](C(=O)O)N1; Ac6c = NC1(C(=O)O)CCCCC1; X1 = Fc1ccc(N*)cc1Cl; NHPh = c1ccc(N*)cc1; NHOH = ON*

species: Rattus norvegicus; experiment: Inhibition of rat recombinant Rab geranylgeranyltransferase at 100 uM in presence of canine Rab7 and rat REP1 NBD-FPP based continuous fluorimetric assay
In short: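 Continuous fluorometric assay in 96/384-well format: 3 μM Rab7, 3 μM REP1, 9 μM NBD-FPP and 400 nM RabGGTase, with or without inhibitor. […] IC50 was calculated from three independent measurements.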

Row | Compound | inhibition
1 | CC(C)C[C@H](NC(=O)[C@@H]1CCC(=O)N1)C(=O)N[C@@H](CCCCN)C(=O)NC1(C(=O)Nc2ccc(F)c(Cl)c2)CCCCC1 ([pGlu]LK[Ac6c]-X1) | 105%
2 | CCCCCCCCCCC(=O)N[C@@H](Cc1ccc(O)cc1)C(=O)N[C@@H](Cc1c[nH]cn1)C(=O)N[C@@H](Cc1ccc(O)cc1)C(=O)NO (Undecanoyl-Tyr-His-Tyr-{NHOH}) | 88%
3 | CC(C)C[C@H](NC(=O)[C@H](COC(C)(C)C)NC(=O)[C@H](Cc1ccccc1)NC(=O)CCc1ccccc1)C(N)=O | 96%
4 | CCC/C=C\c1ccccc1/C=C/C(=O)N[C@H](Cc1ccc(O)cc1)C(=O)N(C)[C@@H](Cc1ccc(OC)cc1)C(=O)N(C)[C@@H](Cc1ccccc1)C(=O)OCc1c[nH]c(=O)[nH]c1=O | 75%
5 | CC[C@H](C)[C@H](NC(=O)c1ccc(-c2ccccc2)cc1)C(=O)N[C@@H](C(=O)N[C@@H](CCC(N)=O)C(=O)NNC(=O)OC)C(C)C | 99%
6 | O=C(N[C@@H](Cc1ccc(O)cc1)C(=O)N[C@@H](Cc1ccc(O)cc1)C(=O)N[C@@H](Cc1ccc(O)cc1)C(=O)O)c1ccc(F)cc1F | 106%
7 | O=C(CNC(=O)[C@H](Cc1ccc(O)cc1)NC(=O)CCc1ccc(F)cc1)N[C@@H](Cc1ccc(O)cc1)C(=O)O | 86%
8 | NC(=O)CC[C@H](NC(=O)[C@H](Cc1ccccc1)NC(=O)[C@H](CO)NC(=O)CCc1ccccc1)C(=O)Nc1ccc([N+](=O)[O-])cc1 (Hydrocinnamoyl-Ser-Phe-Gln-pNA) | 93%
9 | O=C(N[C@H](Cc1ccc(O)cc1)C(=O)N[C@@H](Cc1ccc(O)cc1)C(=O)N[C@@H](Cc1ccc(O)cc1)C(=O)O)OCc1ccccc1 | 42%
10 | NC(=O)CC[C@H](NC(=O)[C@H](Cc1ccccc1)NC(=O)[C@H](CO)NC(=O)CCc1ccccc1)C(=O)O (Hydrocinnamoyl-Ser-Phe-Gln-OH) | 102%
11 | CCCCCCCCCCCOc1ccc(C(=O)N[C@@H](Cc2ccc(O)cc2)C(=O)N[C@@H](Cc2ccc(O)cc2)C(=O)N[C@@H](Cc2c[nH]cn2)C(=O)O)cc1 | 102%
12 | CCCCCc1ccc(CCC(=O)N[C@H](Cc2ccc(O)cc2)C(=O)N[C@@H](Cc2ccccc2)C(=O)N[C@@H](Cc2ccc(O)cc2)C(=O)O)cc1 | 2%
13 | C=CCCCOC(=O)[C@H](CCC(N)=O)NC(=O)[C@H](Cc1ccccc1)NC(=O)[C@H](C)NC(=O)CCc1ccccc1 | 75%
14 | CCCCCCCCCCCCCCCC(=O)N[C@@H](Cc1ccc(O)cc1)C(=O)N[C@@H](Cc1ccc(O)cc1)C(=O)N[C@@H](Cc1ccc(O)cc1)C(=O)NCc1ccc(F)cc1F | 92%
15 | COC(=O)[C@H](CCC(N)=O)NC(=O)[C@H](NC(=O)[C@H]1CCCN1C(=O)c1ccc([N+](=O)[O-])c(NC(C)=O)c1)C(C)C | 98%
16 | CC(C)C[C@H](NC(=O)/C=C/c1ccccc1)C(=O)N[C@@H](Cc1ccccc1)C(=O)N[C@@H](Cc1ccccc1)C(=O)Nc1ccc([N+](=O)[O-])cc1Cl | 104%
17 | NC(=O)CC[C@H](NC(=O)[C@H](Cc1ccccc1)NC(=O)[C@H](CO)NC(=O)CCc1ccccc1)C(=O)Nc1ccccc1 (Hydrocinnamoyl-Ser-Phe-Gln-NHPh) | 90%
18 | NC(=O)CC[C@H](NC(=O)[C@H](Cc1ccccc1)NC(=O)CNC(=O)CCc1ccccc1)C(=O)NNc1ccccc1 | 75%
19 | O=C(CNC(=O)[C@H](Cc1ccc(O)cc1)NC(=O)c1ccc(F)cc1)N[C@@H](Cc1ccc(O)cc1)C(=O)Nc1ccccc1 | 97%
20 | CC(C)C[C@H](NC(=O)[C@H](COC(C)(C)C)NC(=O)[C@H](Cc1ccccc1)NC(=O)/C=C/c1ccc(F)cc1)C(=O)O | 103%
21 | O=C(CNC(=O)c1coc(-c2ccccc2)n1)N[C@@H](Cc1c[nH]cn1)C(=O)N[C@@H](Cc1ccccc1)C(=O)O | 84%
22 | NC(=O)CC[C@H](NC(=O)[C@H](Cc1ccccc1)NC(=O)CNC(=O)CCc1ccccc1)C(=O)Nc1ccc(F)cc1F | 93%
23 | CCCCCCCCCCCOc1ccc(C(=O)N[C@@H](Cc2c[nH]cn2)C(=O)N[C@@H](Cc2ccc(O)cc2)C(=O)N[C@@H](Cc2ccccc2)C(=O)NC2CCCCC2)cc1 | 56%
